TPT1 inh: C. albicans TPT1 enzyme inhibition; AID 1962; 300,000 compounds, 0.81% hits; inhibition, % at 5 µM; recombinant caTPT1, FP RNA substrate dephosphorylation;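 active = inhibition above the mean of all tested compounds plus 3 SD, set per screening campaign, cut at about 24% in these data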
CSN deneddyl inh: CSN deneddylation inhibition; Q92905; 360,000 compounds, 0.38% hits; inhibition, % at 12.5 µM; Purified CSN, SCF-Nedd8-OG deneddylation, fluorescence polarization;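 active = pattern-corrected inhibition above about 35%, with an unprinted fluorescence ratio check between 0.5 and 1.5, limit read from the data, passing the limit was not always enough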
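Assay system: Purified human Csn5 enzyme expressed in HEK293T cells | Amount: Enzyme 0.24 nM | Measured by: Fluorescence polarization readout | Medium: Tris/NaCl/DTT buffer, pH 7.5 | Compound dosing: One concentration, 12.5 µM, 0.25% DMSO | Times: 90 min incubation of compound, enzyme and substrate at room temperature | Control set: no-enzyme wells high, enzyme-with-substrate wells low | Read-out: % inhibition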
HNF4A DNA FP: change in binding of human HNF4 alpha to DNA; P41235; HNF4a-FITC DNA binding, fluorescence polarization, 1 h; activity change, % at 10 µM; 360,000 compounds, 0.3% hits; AID 1224865; in the data active = activity change above about 30%, passing the limit was not always enough
Target sequence (P41235 whole entry, looked up): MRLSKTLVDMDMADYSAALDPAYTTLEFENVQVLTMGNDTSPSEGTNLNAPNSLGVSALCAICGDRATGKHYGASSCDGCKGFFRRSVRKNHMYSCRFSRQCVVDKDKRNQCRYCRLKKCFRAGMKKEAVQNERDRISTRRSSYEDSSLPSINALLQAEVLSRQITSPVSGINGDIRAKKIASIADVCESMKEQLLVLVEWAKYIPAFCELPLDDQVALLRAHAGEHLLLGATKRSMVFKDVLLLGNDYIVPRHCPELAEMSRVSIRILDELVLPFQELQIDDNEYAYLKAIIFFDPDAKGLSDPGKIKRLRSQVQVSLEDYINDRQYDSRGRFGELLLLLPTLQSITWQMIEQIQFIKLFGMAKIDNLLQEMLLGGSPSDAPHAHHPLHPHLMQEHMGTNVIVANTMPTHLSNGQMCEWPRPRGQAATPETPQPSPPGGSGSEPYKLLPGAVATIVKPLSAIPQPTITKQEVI
NR1D1 modulator: Rev-erb alpha (human) modulation; Rev-erbα–FITC-DNA binding, fluorescence polarization, 90 min; AID 1259318; P20393; 370,000 compounds, 0.79% hits; activity, % at 10 µM;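 active = activity above about 14%, limit read from the data; passing the limit was not always enough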
caTPT1 confirm: confirmation of Candida albicans TPT1 inhibitors; shares compounds with TPT1 inh; recombinant caTPT1, fluorescence polarization, RNase T1 coupled; inhibition, % at 5 µM; 2,400 compounds, 74% hits;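 active = inhibition above the primary screen limit, the mean inhibition of all tested compounds plus 3 SD, cut at about 25% in these data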
RNase T1 counter: RNase T1 inhibition in TPT1 counter-screen. 2,400 compounds, 83% hits. inhibition, % at 5 µM. shares compounds with TPT1 inh. RNase T1 cleavage, fluorescence polarization, 1536-well. AID 2153;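 active = inhibition above the solvent-only control well mean plus 3 SD, limit set per screening run, cut at about 23% in these data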;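 also: inhibitors block cleavage so intact labeled substrate keeps polarization high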
Target sequence (P00651 whole entry, looked up): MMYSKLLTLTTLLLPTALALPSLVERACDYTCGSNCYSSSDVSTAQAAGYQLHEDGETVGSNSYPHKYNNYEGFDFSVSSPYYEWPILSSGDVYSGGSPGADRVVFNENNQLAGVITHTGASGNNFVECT
Each line names hits and unclear results; the compound was inactive in the other large screens (follow-up assays come after a bar, where shown). Only some compounds are listed: those with a hit (about 1.7% of all), similar ones and a draw of the others.

O=C(Cn1sc2ccccc2c1=O)NC12CC3CC(CC(C3)C1)C2	none (no result: NR1D1 modulator)
Cn1c(-c2c(N)n(CCc3ccccc3)c3nc4ccccc4nc23)nc2ccccc21	TPT1 inh 37.8 | caTPT1 confirm 48.5 | RNase T1 counter 60.0
COc1ccc(-c2cc(-c3nnc(SCC(=O)Nc4cccc(Cl)c4C)n3N)[nH]n2)cc1	none (no result: TPT1 inh, CSN deneddyl inh, HNF4A DNA FP)
CCCN(CCc1cccs1)[C@H]1CCc2c(O)cccc2C1	none (no result: TPT1 inh, CSN deneddyl inh, HNF4A DNA FP)
Cc1ccc(C(=O)NCCn2c(N)c(C#N)c3nc4ccccc4nc32)cc1	TPT1 inh 36 | caTPT1 confirm 49 | RNase T1 counter 55
O=C(CCN1C(=O)/C(=C/c2cccs2)SC1=S)Nc1cccc(C(=O)O)c1	TPT1 inh 53.4 | caTPT1 confirm 48.3 | RNase T1 counter 63.2
O=C(CCN1C(=O)/C(=C/c2cccs2)SC1=S)Nc1ccccc1O	TPT1 inh 24.2 | caTPT1 confirm 25.3 | RNase T1 counter 35.9
C/C(=N\NC(=O)c1c(C)nc2ccccn12)c1ccc(O)cc1O	TPT1 inh 35.0 | caTPT1 confirm 37.6 | RNase T1 counter 41.3
Cc1ccccc1C(=O)N[C@H](C(=O)N1CCC[C@H]1C(=O)NC1CCCC1)C1CCCCC1	none (no result: TPT1 inh, CSN deneddyl inh, HNF4A DNA FP)
c1nc(NCC2CC2)c2cc(-c3ccc4c(c3)OCO4)ccc2n1	none (no result: TPT1 inh, CSN deneddyl inh, HNF4A DNA FP)
NNc1nc(-c2ccccc2Cl)nc2ccccc12	TPT1 inh 31.1 | caTPT1 confirm inactive | RNase T1 counter 33.1
CC(=Nc1ccccc1)c1sc2ccccc2c1O	TPT1 inh 30.6 | caTPT1 confirm 51.1 | RNase T1 counter 67.0
Cc1cc(SCC#N)nc2ccccc12	none
CCOC(=O)C1=CCN(S(=O)(=O)c2cccc(Cl)c2)C1c1ccc(Cl)cc1 (centres undefined)	none (no result: TPT1 inh, CSN deneddyl inh, HNF4A DNA FP)
C[C@@H]1C=CCCO[C@]12C(=O)N(Cc1ccc(F)cc1)c1ccccc12	none (no result: TPT1 inh, CSN deneddyl inh, HNF4A DNA FP)
CCCCN1CC(COCc2ccccc2)Oc2cccc(Oc3ccc(F)cc3OC)c2S1(=O)=O (centres undefined)	none (no result: TPT1 inh, CSN deneddyl inh, HNF4A DNA FP)
COc1ccc(CNC(=O)O[C@H]2CC[C@@]34CCCN3C(=O)CCC[C@H]4[C@H]2C)cc1OC	none (no result: TPT1 inh, CSN deneddyl inh, HNF4A DNA FP)
O=C(COc1cccc(NC(=O)c2cccc([N+](=O)[O-])c2)c1)c1ccc(F)cc1	TPT1 inh 53.2 | caTPT1 confirm inactive | RNase T1 counter inactive
O=C1c2ccccc2/C(=C\c2ccc(Br)nc2)N1c1ccccc1	none (no result: TPT1 inh, CSN deneddyl inh, HNF4A DNA FP)
COc1cc(NC(=O)c2[nH]c(C)c(C(C)=O)c2C)c(OC)cc1Cl	none (no result: TPT1 inh, CSN deneddyl inh, HNF4A DNA FP)
CC1CCCN(C(=O)c2ccc3c(=O)n4nc(Nc5ccccc5)sc4nc3c2)C1 (centres undefined)	none (no result: TPT1 inh)
CCOC(=O)c1cc2nc(Nc3ccc(OC)cc3)sc2s1	TPT1 inh 39.3 | caTPT1 confirm 27.2 | RNase T1 counter 39.5
CCC(C)N(C(=O)CSc1nnc(-c2cccnc2)n1C1CCCCC1)C(C)CC (centres undefined)	none (no result: TPT1 inh, CSN deneddyl inh, HNF4A DNA FP)
Cc1ccc(C)c(C(=O)Nc2nc3ccccc3[nH]2)c1	TPT1 inh 25 | caTPT1 confirm inactive | RNase T1 counter inactive
CCN(CC)c1ccc(C=C(c2nnnn2-c2ccccc2)c2nnnn2-c2ccccc2)cc1	TPT1 inh 68.9 | caTPT1 confirm 93.8 | RNase T1 counter 104.2
CCCCCCN1C=CC=C/C1=C\C=C(C#N)C#N	TPT1 inh 61.2 | caTPT1 confirm 73.0 | RNase T1 counter 84.0
CCOc1cc(/C=C2/C(=O)NN(c3cccc(Cl)c3)C2=O)ccc1O	TPT1 inh 43 | caTPT1 confirm 66 | RNase T1 counter 84
COc1cc(OC)cc(-c2csc(N3CCC(C(N)=O)CC3)n2)c1	none (no result: TPT1 inh, CSN deneddyl inh, HNF4A DNA FP)
O=C(C1=NN(c2ccccc2)C2C(=O)N(c3ccccc3Cl)C(=O)C12)c1ccccc1 (centres undefined)	TPT1 inh 31.4 | caTPT1 confirm 31.9 | RNase T1 counter 46.0
CC(C)CN1C(=O)[C@@]2(CC(=O)N(C)C2c2ccccc2)c2cc(-n3cc(C(C)(C)O)nn3)ccc21 (some centres undefined)	none (no result: TPT1 inh, CSN deneddyl inh, HNF4A DNA FP)
N#Cc1c(NC(=S)NC(=O)c2ccccc2)sc2c1CCCC2	none
C/C(=C\C(=O)c1c(O)cc(C)oc1=O)N(C)C	none
Cc1ccccc1C(=O)NN1C(=O)CSC1=S	none
COc1ccc2c(C)cc(SCC#N)nc2c1	TPT1 inh 40.5 | caTPT1 confirm 40.5 | RNase T1 counter 49.0
Cc1ccc(-c2ccc(/C=C3\SC(N4CCOCC4)=NC3=O)o2)cc1	TPT1 inh 47.5, HNF4A DNA FP 50.5 | caTPT1 confirm 52.2 | RNase T1 counter 62.5
O=C(N/N=C/c1c(O)ccc2ccccc12)c1ccc(CO)nc1	TPT1 inh 82.5, HNF4A DNA FP 42.3 | caTPT1 confirm 90.8 | RNase T1 counter 93.3
COc1ccc(C2CC(c3c(O)cc(C)oc3=O)=NCCS2)c(OC)c1 (centres undefined)	TPT1 inh 41.6 (no result: NR1D1 modulator) | caTPT1 confirm inactive | RNase T1 counter inactive
Cc1nnc(-c2cccc(Br)c2)c2cn(-c3cccc(Br)c3)nc12	TPT1 inh 47.4 | caTPT1 confirm 79.3 | RNase T1 counter 84.1
O=C1/C(=C/c2c[nH]c3ccccc23)CCC/C1=C\c1c[nH]c2ccccc12	TPT1 inh 50.7 | caTPT1 confirm 147.4 | RNase T1 counter 136.7
O=Cc1ccc(N2CCCCCC2)cc1	none (no result: NR1D1 modulator)
c1ccc(-c2nc3nonc3c3nc4ccccc4n23)cc1	none
Cc1cc(C)c(CN2CCN(C(=O)Cn3cc(C)c(=O)[nH]c3=O)CC2)c(C)c1	none (no result: TPT1 inh, CSN deneddyl inh, HNF4A DNA FP)
Nc1ccc(C(=O)Nc2nc3ccccc3s2)cc1	none
C/C(=N\Nc1ccc([N+](=O)[O-])cc1)c1ccc(N)cc1	TPT1 inh 37 | caTPT1 confirm 34 | RNase T1 counter 46
COc1ccc(C)cc1Nc1n[n+](-c2ccccc2)c(-c2ccc(N(C)C)cc2)s1	TPT1 inh 50.9, HNF4A DNA FP 67.6 | caTPT1 confirm 90.1 | RNase T1 counter 98.7
COc1ccc(NC(=O)c2cc(S(=O)(=O)Nc3ccc(OC)cc3)cs2)cc1	TPT1 inh 47 | caTPT1 confirm inactive | RNase T1 counter inactive
N#CCCCc1cn(-c2cccc(-c3noc4c3C(=O)N(CC(=O)N3CCOCC3)CC4)c2)nn1	none (no result: TPT1 inh, CSN deneddyl inh, HNF4A DNA FP)
N#Cc1c(N)n(CCNC(=O)c2ccc(Cl)cc2)c2nc3ccccc3nc12	TPT1 inh 27 | caTPT1 confirm inactive | RNase T1 counter 30
Nc1ncnc2c1ncn2[C@@H]1O[C@H](C(=O)N[C@@H](CCc2ccccc2)C(=O)N2CCN(C(=O)N3CCOCC3)CC2)[C@@H](O)[C@H]1O	none (no result: TPT1 inh, CSN deneddyl inh, HNF4A DNA FP)
Cc1ccc(N=Cc2sc(O)c3ccccc23)c(C)c1	TPT1 inh 117 | caTPT1 confirm 80 | RNase T1 counter 94

High-throughput results: PubChem BioAssay, several laboratories
